The values that follow come from ChEMBL document CHEMBL4334441, “Exploitation of Antibiotic Resistance as a Novel Drug Target: Development of a β-Lactamase-Activated Antibacterial Prodrug” (J Med Chem, 2019).

A short description of data set [1]: Prodrug activation in ciprofloxacin-resistant Escherichia coli isolate EC13 expressing bacterial beta lactamase CTX-M-15 assessed as bacterial CTX-M-15-mediated ciprofloxacin release by measuring growth inhibition incubated for 18 hrs by broth microdilution method. A general note: In broth dilution the organism is exposed to a series of concentrations in liquid medium.

Data set [2] in a line: Prodrug activation in Escherichia coli CFT073 expressing beta lactamase CTX-M-1 assessed as bacterial CTX-M-1-mediated ciprofloxacin release by measuring growth inhibition incubated for 18 hrs by broth microdilution method. To be noted: bacteria. In outline: (§1)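 MIC determination in E. coli CFT073, either wild type or carrying pSU18 (empty pEMP, or encoding CTX-M, NDM-1 or KPC). Dose–response growth curves were run, and each point is the mean ± SEM of n = 3. The MIC is the minimal concentration that inhibits bacterial growth.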

A short description of data set [3]: Prodrug activation in ciprofloxacin sensitive Escherichia coli isolate EC16 expressing bacterial beta lactamase CTX-M-15 assessed as bacterial CTX-M-15-mediated ciprofloxacin release by measuring growth inhibition incubated for 18 hrs by broth microdilution method.
Data set [4] concerns Escherichia coli. Kind of data set: Growth inhibition of Escherichia coli CFT073 expressing pSU18 incubated for 18 hrs in presence of human serum. In kind it is organism-based. In outline:
(§2)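 MIC assay in E. coli CFT073 carrying pSU18 (empty pEMP or encoding CTX-M-1), run in the presence of human serum. The read-out is the minimal concentration inhibiting bacterial growth.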

The nature of data set [5]: Prodrug activation in ciprofloxacin sensitive Escherichia coli isolate EC17 expressing bacterial beta lactamase CTX-M-15 assessed as bacterial CTX-M-15-mediated ciprofloxacin release by measuring growth inhibition incubated for 18 hrs by broth microdilution method.
A short description of data set [6]: Prodrug activation in Escherichia coli CFT073 expressing beta lactamase CTX-M-1 assessed as bacterial CTX-M-1-mediated ciprofloxacin release by measuring growth inhibition incubated for 18 hrs in presence of human serum by broth microdilution method. To be noted: bacteria. In outline: as §2
Data set [7] relates to Escherichia coli. Kind of data set: Bactericidal activity against Escherichia coli CFT073 expressing pSU18 assessed as reduction in colony forming units at 78 nM measured after 6 hrs. To be noted: in vivo, 0.078 µM. In kind it is ADME, organism-based. In outline:
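Time-kill assay on uropathogenic E. coli CFT073 carrying pSU18, either empty (pEMP, β-lactamase coding sequence absent) or encoding CTX-M-1. Cells were left untreated or exposed to drug, and viability was followed over time by CFU counts, with a 6 h incubation read-out.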

The test system of data set [8] is Enterococcus faecalis. Kind of data set: Effect on growth of Enterococcus faecalis ATCC 29212 incubated for 18 hrs by broth microdilution method. In kind it is organism-based. To be noted: in vivo.
Data set [9] is described as follows: Ratio of prodrug activation in Escherichia coli CFT073 expressing beta lactamase CTX-M-1 assessed as bacterial CTX-M-1-mediated ciprofloxacin release by measuring bactericidal activity to bactericidal activity against Escherichia coli CFT073 expressing pSU18.
Data set [10] can be described thus: Prodrug activation in Escherichia coli CFT073 expressing KPC3 assessed as bacterial KPC3-mediated ciprofloxacin release by measuring growth inhibition incubated for 18 hr by broth microdilution method. To be noted: bacteria. The method in brief:
as §1

Data set [11] deals with Enterococcus faecalis. Kind of data set: Effect on growth of Enterococcus faecalis GW01 incubated for 18 hrs by broth microdilution method. In kind it is organism-based. To be noted: in vivo.
A short description of data set [12]: Prodrug activation in Escherichia coli CFT073 expressing NDM1 assessed as bacterial NDM1-mediated ciprofloxacin release by measuring growth inhibition incubated for 18 hr by broth microdilution method. To be noted: bacteria. The method in brief: as §1
Data set [13] in a line: Prodrug activation in ciprofloxacin-resistant Escherichia coli isolate EC12 expressing bacterial beta lactamase CTX-M-15 assessed as bacterial CTX-M-15-mediated ciprofloxacin release by measuring growth inhibition incubated for 18 hrs by broth microdilution method.
Data set [14] can be described thus: Prodrug activation in ciprofloxacin sensitive Escherichia coli isolate EC11 expressing bacterial beta lactamase CTX-M-15 assessed as bacterial CTX-M-15-mediated ciprofloxacin release by measuring growth inhibition incubated for 18 hrs by broth microdilution method.
Data set [15] is described as follows: Prodrug activation in ciprofloxacin-resistant Escherichia coli isolate EC19 expressing bacterial beta lactamase CTX-M-15 assessed as bacterial CTX-M-15-mediated ciprofloxacin release by measuring growth inhibition incubated for 18 hrs by broth microdilution method.
A further data set concerns Bacteria. Kind of data set: Prodrug activation assessed as bacterial N-terminal His6-tagged CTX-M-15-mediated ciprofloxacin release by measuring inhibition of DNA gyrase activity 1 uM by SYBR Safe DNA gel staining-based agarose gel electrophoresis relative to control. The method in brief:
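Cell-free assay using recombinant DNA gyrase with relaxed pBR322 plasmid DNA as substrate. Compounds were incubated with the gyrase and DNA in the absence or presence of purified recombinant β-lactamase CTX-M-15.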

For data set [16], the system named is Escherichia coli. Kind of data set: Growth inhibition of Escherichia coli CFT073 incubated for 18 hrs by broth microdilution method. To be noted: in vivo. In kind it is organism-based. The method in brief:
as §1

Data set [17] deals with Escherichia coli. Kind of data set: Growth inhibition of ciprofloxacin-susceptible Escherichia coli CFT073 harboring pSU18 incubated for 18 hrs by broth microdilution method. In kind it is organism-based. To be noted: in vivo. The method in brief: as §1

SMILES strings stand for the structures. In brackets after ≈: the same amount, converted by molar mass.

Regarding `CC(=O)N[C@@H]1C(=O)N2C(C(=O)O)=C(COC(=O)c3cn(C4CC4)c4cc(N5CCNCC5)c(F)cc4c3=O)CS[C@H]12`, the “growth inhibition (GI)” value in data set [1] is “Not Active”; in data set [3], “Active”; in data set [5], “Active”; in [6], “Active”; in [13] it was “Not Active”; in data set [14], “Active”. For the same compound, the “growth inhibition (GI)” value in [15] is on record as “Not Active”. Further, the MIC in data set [2] was 0.04 µg/mL (≈ 0.0683 µM); in data set [10], 0.04 µg/mL (≈ 0.0683 µM); in [12], 0.04 µg/mL (≈ 0.0683 µM); against Escherichia coli [16] it was 0.18 µg/mL (≈ 0.307 µM); in the data set with Escherichia coli [17], 0.18 µg/mL (≈ 0.307 µM). The Activity entry with Escherichia coli [4], in the data set on Escherichia coli [7], in the data set with Enterococcus faecalis [8] and with Enterococcus faecalis [11] was “Non-Toxic” in each case. The Ratio in data set [9] is listed as greater than 100. Besides, in the data set on Bacteria, the inhibition – broadly, the change of the read-out against control, counted positive when it falls – was greater than 50%.
